Laboratory results from ChEMBL document CHEMBL2157923, “1,3-Azoles from ortho-naphthoquinones: synthesis of aryl substituted imidazoles and oxazoles and their potent activity against Mycobacterium tuberculosis” (Bioorg Med Chem, 2012).
≈ marks a conversion by molar mass, not a printed value. Calls of active or inactive are those of the source. No cut-off for these calls is given here.

Legend:
Format in all cases: functional
[1] = tested on: Mycobacterium tuberculosis; test: Antimycobacterial activity against rifampicin-resistant Mycobacterium tuberculosis ATCC 35338 after 7 days by resazurin microtitre assay
Summary of the method: (§1)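 REMA MIC. Strains kept on Ogawa-Kudoh medium 14 days at 37 °C. Suspension vortexed and adjusted to McFarland tube 1 (3.2 × 10^6 cfu/mL), then diluted 1:20 in Middlebrook 7H9 with 10% OADC and glycerol. Compounds tested from 100 ug/mL down to 0.19 ug/mL. Incubated 7 days at 37 °C, resazurin added, 2 more days at 37 °C; colour change read.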

[2] = tested on: Mycobacterium tuberculosis; test: Antimycobacterial activity against isoniazid-resistant Mycobacterium tuberculosis ATCC 35822 after 7 days by resazurin microtitre assay; summary of the method: as §1
[3] = tested on: Mycobacterium tuberculosis; test: Antimycobacterial activity against rifampicin-resistant Mycobacterium tuberculosis; summary of the method: as §1

SMILES | MIC ([1]; ATCC 35338, 168 h) | MIC ([2]; ATCC 35822, 168 h) | MIC [1] | MIC [2] | MIC [3]
CC1(C)CCc2c(c3ccccc3c3nc(-c4ccccc4)[nH]c23)O1 | > 304 µM | 38 µM (≈ 12.5 µg/mL) | – | – | –
CC1CC2=C(O1)c1ccccc1C(=O)C2=O (stereo not given) | – | – | inactive | inactive | –
CC1(C)CCc2c(c3ccccc3c3nc(-c4ccccn4)[nH]c23)O1 | 19 µM (≈ 6.26 µg/mL) | 19 µM (≈ 6.26 µg/mL) | – | – | –
CC1(C)CCc2c(c3ccccc3c3nc(-c4ccccc4[N+](=O)[O-])[nH]c23)O1 | 33.5 µM (≈ 12.5 µg/mL) | 16.7 µM (≈ 6.24 µg/mL) | – | – | –
CC1(C)CCc2c(c3ccccc3c3nc(-c4ccc(C(F)(F)F)cc4)[nH]c23)O1 | – | – | inactive | inactive | –
CC1(C)CCc2c(c3ccccc3c3nc(-c4ccc(C#N)cc4)oc23)O1 | 4.4 µM (≈ 1.56 µg/mL) | 8.8 µM (≈ 3.12 µg/mL) | – | – | –
CC1(C)CCc2c(c3ccccc3c3nc(-c4ccc(C#N)cc4)[nH]c23)O1 | – | – | inactive | inactive | –
CC1(C)CCc2c(c3ccccc3c3nc(-c4ccccc4Br)[nH]c23)O1 | 15.3 µM (≈ 6.23 µg/mL) | 15.3 µM (≈ 6.23 µg/mL) | – | – | –
Cc1ccc(-c2nc3c(o2)c2c(c4ccccc43)OC(C)(C)C2)cc1 | – | > 304 µM | – | – | –
CC1(C)Cc2c(c3ccccc3c3nc(-c4ccc([N+](=O)[O-])cc4)oc23)O1 | – | > 278 µM | – | – | –
CC1(C)CCc2c(c3ccccc3c3nc(-c4ccccc4C(F)(F)F)[nH]c23)O1 | 2 µM (≈ 0.793 µg/mL) | 4 µM (≈ 1.59 µg/mL) | – | – | –
Cc1ccccc1-c1nc2c([nH]1)c1c(c3ccccc32)OC(C)(C)CC1 | 4.5 µM (≈ 1.54 µg/mL) | 4.5 µM (≈ 1.54 µg/mL) | – | – | –
CC1(C)CCc2c(c3ccccc3c3nc(-c4cccc([N+](=O)[O-])c4)[nH]c23)O1 | – | – | inactive | inactive | –
CC1(C)CCc2c(c3ccccc3c3nc(-c4ccc(F)cc4)[nH]c23)O1 | 18 µM (≈ 6.24 µg/mL) | 18 µM (≈ 6.24 µg/mL) | – | – | –
COc1ccccc1-c1nc2c([nH]1)c1c(c3ccccc32)OC(C)(C)CC1 | 17.4 µM (≈ 6.24 µg/mL) | 17.4 µM (≈ 6.24 µg/mL) | – | – | –
CC1(C)CCc2c(c3ccccc3c3nc(-c4cccnc4)[nH]c23)O1 | – | – | inactive | inactive | –
CC1(C)CCc2c(c3ccccc3c3nc(-c4ccc(Cl)cc4)[nH]c23)O1 | 17.2 µM (≈ 6.24 µg/mL) | 17.2 µM (≈ 6.24 µg/mL) | – | – | –

SMILES | MIC ([1]; ATCC 35338, 168 h) | MIC ([2]; ATCC 35822, 168 h) | MIC [1] | MIC [2] | MIC [3]
CC1(C)CCc2c(c3ccccc3c3nc(-c4ccc(Br)cc4)[nH]c23)O1 | – | – | inactive | inactive | –
CC1(C)CCc2c(c3ccccc3c3nc(-c4cccc(C#N)c4)oc23)O1 | 17.6 µM (≈ 6.24 µg/mL) | 17.6 µM (≈ 6.24 µg/mL) | – | – | –
CC1(C)CCc2c(c3ccccc3c3nc(-c4ccccc4C#N)oc23)O1 | 17.6 µM (≈ 6.24 µg/mL) | 17.6 µM (≈ 6.24 µg/mL) | – | – | –
CO[C@H]1/C=C/O[C@@]2(C)Oc3c(C)c(O)c4c(O)c(c(/C=N/N5CCN(C)CC5)c(O)c4c3C2=O)NC(=O)/C(C)=C\C=C\[C@H](C)[C@H](O)[C@@H](C)[C@@H](O)[C@@H](C)[C@H](OC(C)=O)[C@@H]1C [RIFAMPIN] | > 4.8 µM | ≤ 0.1 µM | – | – | –
CC1(C)CCc2c(c3ccccc3c3nc(-c4cnc5ccccc5c4)[nH]c23)O1 | – | – | inactive | inactive | –
CC1(C)Cc2c(c3ccccc3c3nc(-c4ccccc4)[nH]c23)O1 | 318 µM (≈ 100 µg/mL) | > 318 µM | – | – | –
C=CCC1Cc2c(c3ccccc3c3nc4ccccc4nc23)OC1(C)C (stereo not given) | – | – | – | – | 0.78 µg/mL (≈ 2.2 µM)
NNC(=O)c1ccncc1 [ISONIAZID] | ≤ 0.4 µM | 7.3 µM (≈ 1 µg/mL) | – | – | –
C=CCC1=C(O)C(=O)c2ccccc2C1=O | 117 µM (≈ 25 µg/mL) | 467 µM (≈ 100 µg/mL) | – | – | –
Cc1ccc(-c2nc3c([nH]2)c2c(c4ccccc43)OC(C)(C)C2)cc1 | 304 µM (≈ 100 µg/mL) | > 304 µM | – | – | –
CC1Cc2c(c3ccccc3c3nc(-c4ccc([N+](=O)[O-])cc4)oc23)O1 (stereo not given) | 289 µM (≈ 100 µg/mL) | > 289 µM | – | – | –
CC1(C)CCc2c(c3ccccc3c3nc(-c4cccc(F)c4)[nH]c23)O1 | 18 µM (≈ 6.24 µg/mL) | 18 µM (≈ 6.24 µg/mL) | – | – | –
CC1(C)CCc2c(c3ccccc3c3nc(-c4cccc(C#N)c4)[nH]c23)O1 | – | – | inactive | inactive | –
CC1(C)CCc2c(c3ccccc3c3nc(-c4cc5ccccc5cn4)[nH]c23)O1 | ≤ 2 µM | ≤ 2 µM | – | – | –
CC1(C)CCc2c(c3ccccc3c3nc(-c4ccc([N+](=O)[O-])cc4)[nH]c23)O1 | – | 4.2 µM (≈ 1.57 µg/mL) | inactive | – | –
CC1(C)CCc2c(c3ccccc3c3nc(-c4cccc(Br)c4)[nH]c23)O1 | 15.3 µM (≈ 6.23 µg/mL) | 15.3 µM (≈ 6.23 µg/mL) | – | – | –
CC1(C)CCc2c(c3ccccc3c3nc(-c4cccc(C(F)(F)F)c4)[nH]c23)O1 | 4 µM (≈ 1.59 µg/mL) | 4 µM (≈ 1.59 µg/mL) | – | – | –
